Measured values reported in paper PMC8158801 (ACS Omega, 2021).

How the values were obtained:
[1] = test system: mouse myelogenous leukemia (M-NFS-60) cell line; experiment: Cytotoxic activity, MTT cell viability assay, M-NFS-60; type: cell-based; set-up: unit not given beside the values; conditions: n = 3, reference standard
Summary of the method: (§1)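 The defatted alcoholic root extract was tested at 4–500 μg/mL, with cisplatin as the reference standard, in an MTT cell-viability assay. Viability is expressed as % of untreated control. IC50 was derived by linear regression. Each point was run in triplicate and reported as mean ± SD.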

[2] = test system: Human hepatocellular carcinoma (HepG2) cell line; experiment: Cytotoxic activity, MTT cell viability assay, HepG2; type: cell-based; set-up: unit not given beside the values; conditions: n = 3, reference standard
Summary of the method: as §1

N.N.[Cl][Pt][Cl] [cisplatin]
IC50 against M-NFS-60 cell line (unit not given) [1]: 8.37 ± 0.25
IC50 against HepG2 cell line (unit not given) [2]: 3.25 ± 1.4
